Series [1] addresses T1, Dual specificity protein kinase TTK (Homo sapiens, UniProt P33981).
T1 sequence (P33981 whole entry): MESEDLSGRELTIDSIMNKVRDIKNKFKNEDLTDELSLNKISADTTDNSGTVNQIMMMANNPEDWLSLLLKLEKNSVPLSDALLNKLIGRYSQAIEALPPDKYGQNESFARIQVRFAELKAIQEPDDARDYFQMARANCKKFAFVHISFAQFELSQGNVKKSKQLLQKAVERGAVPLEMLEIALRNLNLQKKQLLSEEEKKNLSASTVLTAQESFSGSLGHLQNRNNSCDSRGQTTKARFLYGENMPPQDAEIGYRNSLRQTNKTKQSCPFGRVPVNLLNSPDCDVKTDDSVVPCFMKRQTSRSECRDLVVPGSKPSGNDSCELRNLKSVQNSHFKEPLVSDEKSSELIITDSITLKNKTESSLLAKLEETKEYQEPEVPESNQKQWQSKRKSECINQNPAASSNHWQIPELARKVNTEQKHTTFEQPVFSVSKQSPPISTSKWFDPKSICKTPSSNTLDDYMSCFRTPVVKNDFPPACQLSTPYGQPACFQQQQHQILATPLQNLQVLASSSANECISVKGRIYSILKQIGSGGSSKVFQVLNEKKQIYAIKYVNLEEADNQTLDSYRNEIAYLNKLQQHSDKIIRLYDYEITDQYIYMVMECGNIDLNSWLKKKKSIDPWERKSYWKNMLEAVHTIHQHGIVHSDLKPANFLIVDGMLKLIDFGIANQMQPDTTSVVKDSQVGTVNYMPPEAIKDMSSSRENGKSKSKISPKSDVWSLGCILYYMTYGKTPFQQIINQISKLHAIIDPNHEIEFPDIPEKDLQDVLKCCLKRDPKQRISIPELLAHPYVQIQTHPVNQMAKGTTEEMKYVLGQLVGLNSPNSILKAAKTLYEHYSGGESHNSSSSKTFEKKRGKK
The experiment in a line: Inhibition of TTK autophosphorylation in human CAL51 cells by radioimmuno-precipitation assay. The class given is cell-based.

The target in series [2] is T2, Mitogen-activated protein kinase 8 (Homo sapiens, UniProt P45983). The experiment in a line: Inhibition of recombinant human full length His-tagged JNK1 expressed in baculovirus expression system by Z'-LYTE assay.
For series [3], the target named is T2, Mitogen-activated protein kinase 8. Nature of the series: Inhibition of recombinant human full length His-tagged JNK1 expressed in baculovirus expression system at 3 uM by Z'-LYTE assay relative to control. The gist of the method: (§1)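 Kinase selectivity panel: single-point assessment at 3 µM, n=1.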
The target in another series is LRRK2 (Homo sapiens, UniProt Q5S007). Nature of the series: Inhibition of recombinant human GST-tagged LRRK2 catalytic domain (970 to 2527 residues) expressed in baculovirus expression system at 3 uM using LRRKtide as substrate measured after 1 hr by Alexa fluor-647 ADP tracer-based ADAPTA assay relative to control. To be noted: probe LRRKtide. The procedure, abridged:
as §1

Series [4] deals with Mitogen-activated protein kinase 9 (Homo sapiens, UniProt P45984). The experiment in a line: Inhibition of recombinant human full length His-tagged JNK2 expressed in baculovirus expression system at 3 uM by Z'-LYTE assay relative to control. The procedure, abridged:
as §1

Series [5] concerns the target T3, Dual specificity tyrosine-phosphorylation-regulated kinase 3 (Homo sapiens, UniProt O43781).
T3 sequence (O43781 whole entry): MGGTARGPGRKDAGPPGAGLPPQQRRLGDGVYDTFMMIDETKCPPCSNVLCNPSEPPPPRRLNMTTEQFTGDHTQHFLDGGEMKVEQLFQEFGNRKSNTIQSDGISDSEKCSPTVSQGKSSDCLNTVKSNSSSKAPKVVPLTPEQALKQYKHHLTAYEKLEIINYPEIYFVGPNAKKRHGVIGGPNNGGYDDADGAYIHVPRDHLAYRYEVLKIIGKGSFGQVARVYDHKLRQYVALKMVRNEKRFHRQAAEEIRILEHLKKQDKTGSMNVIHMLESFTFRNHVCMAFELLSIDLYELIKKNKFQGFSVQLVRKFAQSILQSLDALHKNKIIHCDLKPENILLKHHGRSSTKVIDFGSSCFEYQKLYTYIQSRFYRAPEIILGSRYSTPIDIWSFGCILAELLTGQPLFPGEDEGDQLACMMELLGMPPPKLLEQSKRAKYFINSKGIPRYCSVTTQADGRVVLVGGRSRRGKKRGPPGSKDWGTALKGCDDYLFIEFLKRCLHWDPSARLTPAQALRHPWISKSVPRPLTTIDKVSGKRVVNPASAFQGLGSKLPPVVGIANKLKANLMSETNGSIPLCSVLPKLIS
The experiment in a line: Inhibition of recombinant human full length GST-tagged DYRK3 expressed in baculovirus expression system by Z'-LYTE assay.

Series [6] concerns the target T4, Testis-specific serine/threonine-protein kinase 1 (Homo sapiens) (UniProt Q9BXA7).
T4 sequence (whole entry): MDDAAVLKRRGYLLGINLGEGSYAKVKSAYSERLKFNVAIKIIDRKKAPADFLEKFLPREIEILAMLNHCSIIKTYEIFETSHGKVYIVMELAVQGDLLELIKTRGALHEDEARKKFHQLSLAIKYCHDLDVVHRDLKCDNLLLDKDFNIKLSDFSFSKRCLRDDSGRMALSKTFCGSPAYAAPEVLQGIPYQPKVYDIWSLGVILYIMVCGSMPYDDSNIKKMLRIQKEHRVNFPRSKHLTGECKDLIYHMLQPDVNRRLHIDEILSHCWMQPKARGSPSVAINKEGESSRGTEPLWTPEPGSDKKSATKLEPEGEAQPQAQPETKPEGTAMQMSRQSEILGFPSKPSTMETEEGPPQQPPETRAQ
The experiment in a line: Inhibition of recombinant human full length His-tagged TSSK1 expressed in baculovirus expression system at 3 uM by Z'-LYTE assay relative to control. The procedure, abridged:
as §1

Series [7] addresses Dual specificity protein kinase CLK2 (Homo sapiens, UniProt P49760). The experiment in a line: Inhibition of recombinant human GST-tagged CLK2 catalytic domain (137 to 498 residues) expressed in baculovirus expression system by Z'-LYTE assay.
For series [8], the target named is Leukocyte tyrosine kinase receptor (Homo sapiens, UniProt P29376). The experiment in a line: Inhibition of recombinant human GST-tagged LTK cytoplasmic domain (450 to 864 residues) expressed in baculovirus expression system by Z'-LYTE assay.
A further series is filed under the species Homo sapiens. The experiment in a line: Selectivity ratio of IC50 for recombinant human full length His-tagged JNK1 expressed in baculovirus expression system to IC50 for inhibition of Kinase Tracer 236 binding to recombinant human full-length GST-tagged TTk expressed in baculovirus expression system.
Series [9] is described as follows: Cmax in rat at 10 mg/kg, po. Type of series: ADME, organism-based. Details: dose 10 mg/kg, route oral. Conditions: in vivo. The procedure, abridged:
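Rat oral PK at 10 mg/kg. Compound is given as a solution in CMCT (0.5% CMC/0.25% tween-80) or formulated in 5% TPGS, 10% captisol, 50 mM citrate buffer. Cmax and AUC are recorded.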

In another series the test system is CAL-51. Nature of the series: Induction of apoptosis in human CAL51 cells xenografted in CB17 SCID mouse assessed as activation of cleaved caspase-3 at 30 mg/kg, po measured after 1 to 48 hrs by MSD electrochemiluminescent immunoassay relative to control. Type of series: functional. The gist of the method: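 CB17 SCID mice bearing CAL-51 tumours of 300-500 mm3 given compound orally. At preset time points the mice were euthanised and the tumours dissected and snap-frozen in liquid nitrogen. pHH3 Ser10 or cleaved caspase measured by MSD electrochemiluminescent immunoassay kit. Data are mean ± SEM.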
On the technique in general: Xenograft models place foreign cells or tissue in a host animal.

T2 sequence (P45983 whole entry): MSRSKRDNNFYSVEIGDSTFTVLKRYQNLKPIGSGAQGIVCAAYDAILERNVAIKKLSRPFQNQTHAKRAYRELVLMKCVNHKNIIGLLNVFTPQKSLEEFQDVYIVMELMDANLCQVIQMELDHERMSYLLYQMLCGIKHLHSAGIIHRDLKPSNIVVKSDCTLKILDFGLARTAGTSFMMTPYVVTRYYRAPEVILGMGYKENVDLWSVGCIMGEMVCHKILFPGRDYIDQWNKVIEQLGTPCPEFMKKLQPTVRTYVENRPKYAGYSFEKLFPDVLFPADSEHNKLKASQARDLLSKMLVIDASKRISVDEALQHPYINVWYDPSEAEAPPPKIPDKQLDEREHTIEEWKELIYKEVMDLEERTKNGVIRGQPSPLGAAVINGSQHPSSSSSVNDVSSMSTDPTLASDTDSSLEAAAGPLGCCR
Sequence of Mitogen-activated protein kinase 9 (P45984 whole entry, looked up): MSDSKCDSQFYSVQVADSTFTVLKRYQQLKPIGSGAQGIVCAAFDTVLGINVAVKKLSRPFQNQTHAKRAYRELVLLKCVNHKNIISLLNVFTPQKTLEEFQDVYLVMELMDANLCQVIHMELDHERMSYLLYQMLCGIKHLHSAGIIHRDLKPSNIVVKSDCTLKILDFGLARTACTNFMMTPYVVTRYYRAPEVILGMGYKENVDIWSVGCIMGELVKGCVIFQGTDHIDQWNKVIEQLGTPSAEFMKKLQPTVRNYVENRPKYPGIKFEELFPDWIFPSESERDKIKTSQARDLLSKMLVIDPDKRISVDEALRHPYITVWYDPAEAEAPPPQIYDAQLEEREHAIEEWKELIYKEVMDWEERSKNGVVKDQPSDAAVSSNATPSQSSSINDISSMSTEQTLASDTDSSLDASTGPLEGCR
Sequence of LRRK2 (Q5S007 whole entry, the tested form may be a part): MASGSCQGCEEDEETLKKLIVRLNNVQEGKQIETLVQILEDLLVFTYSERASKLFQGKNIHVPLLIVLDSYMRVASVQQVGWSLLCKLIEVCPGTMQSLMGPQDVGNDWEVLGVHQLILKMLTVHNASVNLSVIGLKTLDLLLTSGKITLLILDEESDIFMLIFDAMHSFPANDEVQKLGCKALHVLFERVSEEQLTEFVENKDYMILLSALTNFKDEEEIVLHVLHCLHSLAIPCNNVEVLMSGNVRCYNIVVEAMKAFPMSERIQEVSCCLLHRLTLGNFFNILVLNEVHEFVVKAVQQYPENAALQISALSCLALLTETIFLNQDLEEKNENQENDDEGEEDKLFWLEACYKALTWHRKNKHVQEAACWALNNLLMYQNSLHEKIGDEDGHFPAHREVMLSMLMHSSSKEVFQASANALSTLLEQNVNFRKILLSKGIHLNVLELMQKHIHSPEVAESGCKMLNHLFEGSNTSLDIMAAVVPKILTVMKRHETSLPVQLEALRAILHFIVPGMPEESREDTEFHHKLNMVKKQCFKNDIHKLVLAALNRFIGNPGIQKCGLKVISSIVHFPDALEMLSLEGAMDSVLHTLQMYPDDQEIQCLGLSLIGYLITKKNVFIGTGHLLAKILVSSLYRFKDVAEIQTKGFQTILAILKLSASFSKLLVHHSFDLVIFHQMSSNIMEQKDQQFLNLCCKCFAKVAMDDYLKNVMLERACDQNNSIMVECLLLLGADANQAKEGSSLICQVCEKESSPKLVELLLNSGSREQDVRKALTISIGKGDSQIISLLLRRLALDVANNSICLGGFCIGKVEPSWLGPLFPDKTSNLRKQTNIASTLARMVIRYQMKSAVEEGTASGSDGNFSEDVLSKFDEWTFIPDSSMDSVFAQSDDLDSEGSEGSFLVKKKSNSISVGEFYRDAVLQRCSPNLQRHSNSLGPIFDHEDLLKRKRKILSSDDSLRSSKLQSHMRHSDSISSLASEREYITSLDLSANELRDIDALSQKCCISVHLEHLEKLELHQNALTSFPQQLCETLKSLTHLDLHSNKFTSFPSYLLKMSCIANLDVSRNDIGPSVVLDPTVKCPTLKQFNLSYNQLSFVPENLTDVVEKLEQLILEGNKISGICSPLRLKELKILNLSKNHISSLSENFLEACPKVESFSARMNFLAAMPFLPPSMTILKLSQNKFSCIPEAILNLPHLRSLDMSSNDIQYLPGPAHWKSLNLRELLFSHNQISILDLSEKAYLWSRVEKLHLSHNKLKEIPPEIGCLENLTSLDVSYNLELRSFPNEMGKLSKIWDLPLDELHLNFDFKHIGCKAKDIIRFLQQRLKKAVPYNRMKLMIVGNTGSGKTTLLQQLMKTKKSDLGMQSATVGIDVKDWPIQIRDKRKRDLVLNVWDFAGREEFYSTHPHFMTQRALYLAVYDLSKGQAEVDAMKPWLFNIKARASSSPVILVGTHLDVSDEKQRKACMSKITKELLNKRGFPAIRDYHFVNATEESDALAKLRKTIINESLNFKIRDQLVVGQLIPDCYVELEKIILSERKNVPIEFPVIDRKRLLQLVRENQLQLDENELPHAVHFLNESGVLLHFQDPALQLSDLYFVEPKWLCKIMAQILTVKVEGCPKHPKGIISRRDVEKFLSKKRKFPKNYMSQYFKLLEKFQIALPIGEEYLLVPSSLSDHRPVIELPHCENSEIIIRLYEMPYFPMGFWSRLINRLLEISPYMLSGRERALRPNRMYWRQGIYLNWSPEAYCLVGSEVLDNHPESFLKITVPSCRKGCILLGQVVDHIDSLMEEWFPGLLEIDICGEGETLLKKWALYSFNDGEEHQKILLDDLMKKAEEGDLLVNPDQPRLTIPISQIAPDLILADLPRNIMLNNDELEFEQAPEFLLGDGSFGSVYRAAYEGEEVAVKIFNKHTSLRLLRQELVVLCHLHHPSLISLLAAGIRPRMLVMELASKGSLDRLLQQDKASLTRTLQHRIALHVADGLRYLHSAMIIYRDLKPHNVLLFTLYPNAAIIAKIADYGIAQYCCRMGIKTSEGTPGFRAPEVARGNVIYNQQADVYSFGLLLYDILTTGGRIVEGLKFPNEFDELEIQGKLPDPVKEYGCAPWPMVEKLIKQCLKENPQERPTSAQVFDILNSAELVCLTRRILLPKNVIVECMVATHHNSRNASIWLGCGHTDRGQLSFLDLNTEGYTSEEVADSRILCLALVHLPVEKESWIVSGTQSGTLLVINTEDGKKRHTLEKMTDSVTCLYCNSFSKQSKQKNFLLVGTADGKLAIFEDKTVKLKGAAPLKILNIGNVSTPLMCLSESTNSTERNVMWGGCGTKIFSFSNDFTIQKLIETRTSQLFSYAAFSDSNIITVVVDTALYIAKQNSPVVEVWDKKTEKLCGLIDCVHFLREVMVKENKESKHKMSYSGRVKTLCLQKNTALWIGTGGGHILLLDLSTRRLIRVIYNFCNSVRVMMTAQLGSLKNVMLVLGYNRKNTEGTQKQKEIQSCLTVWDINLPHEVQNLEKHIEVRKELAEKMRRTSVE
Sequence of Leukocyte tyrosine kinase receptor (P29376 whole entry, the tested form may be a part): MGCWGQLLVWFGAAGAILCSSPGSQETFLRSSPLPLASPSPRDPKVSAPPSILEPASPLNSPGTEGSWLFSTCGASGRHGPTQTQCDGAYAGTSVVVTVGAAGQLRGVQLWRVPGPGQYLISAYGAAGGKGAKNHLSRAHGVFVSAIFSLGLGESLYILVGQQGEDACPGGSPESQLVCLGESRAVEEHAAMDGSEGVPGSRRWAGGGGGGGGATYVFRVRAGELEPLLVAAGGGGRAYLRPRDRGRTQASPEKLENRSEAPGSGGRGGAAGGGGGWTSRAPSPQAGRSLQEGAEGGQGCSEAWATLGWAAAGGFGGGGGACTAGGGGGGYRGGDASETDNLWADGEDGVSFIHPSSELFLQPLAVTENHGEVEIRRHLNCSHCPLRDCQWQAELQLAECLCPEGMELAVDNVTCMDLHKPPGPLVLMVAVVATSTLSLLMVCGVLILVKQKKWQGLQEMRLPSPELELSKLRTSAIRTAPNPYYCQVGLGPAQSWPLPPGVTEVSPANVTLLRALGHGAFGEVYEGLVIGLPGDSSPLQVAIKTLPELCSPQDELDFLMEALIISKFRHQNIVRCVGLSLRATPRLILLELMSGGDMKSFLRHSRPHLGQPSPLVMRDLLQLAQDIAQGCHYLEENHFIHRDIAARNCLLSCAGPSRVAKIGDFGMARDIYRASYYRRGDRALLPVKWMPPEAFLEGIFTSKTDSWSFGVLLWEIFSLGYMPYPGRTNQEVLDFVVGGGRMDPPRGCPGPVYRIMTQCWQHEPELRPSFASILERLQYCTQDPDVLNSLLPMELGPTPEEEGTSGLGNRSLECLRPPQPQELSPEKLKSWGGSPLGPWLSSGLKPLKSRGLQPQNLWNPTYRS
Sequence of Dual specificity protein kinase CLK2 (P49760 whole entry, the tested form may be a part): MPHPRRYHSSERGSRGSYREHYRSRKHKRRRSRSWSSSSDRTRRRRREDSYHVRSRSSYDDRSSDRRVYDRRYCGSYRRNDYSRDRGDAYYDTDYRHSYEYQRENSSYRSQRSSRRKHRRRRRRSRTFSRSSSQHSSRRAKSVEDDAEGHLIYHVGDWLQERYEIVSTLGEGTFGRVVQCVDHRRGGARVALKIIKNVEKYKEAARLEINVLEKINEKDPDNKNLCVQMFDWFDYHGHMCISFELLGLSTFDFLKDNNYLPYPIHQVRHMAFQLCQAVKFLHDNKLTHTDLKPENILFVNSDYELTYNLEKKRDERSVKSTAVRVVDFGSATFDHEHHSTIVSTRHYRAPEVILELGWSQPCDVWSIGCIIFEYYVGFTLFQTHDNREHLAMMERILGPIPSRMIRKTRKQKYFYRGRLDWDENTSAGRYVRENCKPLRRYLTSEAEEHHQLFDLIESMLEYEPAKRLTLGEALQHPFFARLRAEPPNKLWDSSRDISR

As usually defined, the IC50 is the point on the concentration scale where inhibition reaches its midpoint. By inhibition is commonly meant the percentage by which the read-out fell short of the control. The term Cmax denotes the highest concentration seen after dosing. As to `C[C@@H](Oc1cc(C(=O)N(C)C)ccc1Nc1nc(O[C@H]2CC[C@@](C)(O)CC2)c2c(Cl)c[nH]c2n1)C(F)(F)F`, the half-maximal inhibitory concentration (IC50) was found to be 9 nM in [1]; 0.032 nM in series [2]; 0.104 nM in series [5]; 0.261 nM in [7]; 0.567 nM in series [8]. In addition, the inhibition in series [3], in [4] and in series [6] was more than 80% in each case. Moreover, the inhibition at 1 h, 3 µM at LRRK2 was more than 80%. Further, the Ratio IC50 in the series listed under Homo sapiens is less than 100. In series [9], this molecule showed a Cmax of 4.35 µM. Further, the Activity in the series on CAL-51 was found to be 250%.
